According to ChEMBL document CHEMBL1132576, “Tetrahydrobenzindoles: selective antagonists of the 5-HT7 receptor” (J Med Chem, 1999):

Columns and labels:
[1] = biological target: 5-hydroxytryptamine receptor 7 (Homo sapiens, UniProt P34969); test: Compound was evaluated for its ability to displace [3H]5-CT binding from cloned human 5-hydroxytryptamine 7 receptor expressed in COS-7 cells.; type: cell-based
Procedure, shortened: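 Radioligand displacement of [³H]5-CT from cloned human 5-HT7 receptor expressed in COS-7 cells. Values reported as pKi, each the mean of at least two determinations, each within 0.2 log unit of the mean.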

[2] = biological target: Serotonin 2 (5-HT2) receptor (Rattus norvegicus, UniProt P30994+P08909+P14842); test: Compound was evaluated for its ability to displace [3H]ketanserin binding from […] rat cerebral cortex membranes 5-hydroxytryptamine 2 receptor; type: tissue-based
Procedure, shortened: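 Displacement of [³H]ketanserin from 5-HT2 sites in rat cerebral cortex membranes. Values reported as pKi, each the mean of at least two determinations, each within 0.2 log unit of the mean.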

D(2) dopamine receptor = D(2) dopamine receptor (Rattus norvegicus, UniProt P61169); test: Compound was evaluated for its ability to displace [3H]spiperone binding from Dopamine receptor D2 in rat striatum.
Procedure, shortened: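 Dopamine D2 binding was run in rat striatum with [3H]spiperone as radioligand. Values are pKi, mean of at least two determinations, each within 0.2 log unit of the mean.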

[3] = biological target: 5-hydroxytryptamine receptor 6 (Homo sapiens, UniProt P50406); test: Compound was evaluated for its ability to displace [3H]LSD binding from human recombinant 5-hydroxytryptamine 6 receptor
Procedure, shortened: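 Displacement of [3H]LSD from human recombinant 5-HT6 receptor expressed in mammalian cells. pKi is the mean of at least two determinations, each lying within 0.2 log unit of the mean.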

[4] = biological target: T1, 5-hydroxytryptamine receptor 1A (Homo sapiens, UniProt P08908); test: Compound was evaluated for its ability to displace [3H]8-OH-DPAT binding from human 5-hydroxytryptamine 1A receptor in mammalian cells; type: cell-based
T1 sequence (P08908 whole entry): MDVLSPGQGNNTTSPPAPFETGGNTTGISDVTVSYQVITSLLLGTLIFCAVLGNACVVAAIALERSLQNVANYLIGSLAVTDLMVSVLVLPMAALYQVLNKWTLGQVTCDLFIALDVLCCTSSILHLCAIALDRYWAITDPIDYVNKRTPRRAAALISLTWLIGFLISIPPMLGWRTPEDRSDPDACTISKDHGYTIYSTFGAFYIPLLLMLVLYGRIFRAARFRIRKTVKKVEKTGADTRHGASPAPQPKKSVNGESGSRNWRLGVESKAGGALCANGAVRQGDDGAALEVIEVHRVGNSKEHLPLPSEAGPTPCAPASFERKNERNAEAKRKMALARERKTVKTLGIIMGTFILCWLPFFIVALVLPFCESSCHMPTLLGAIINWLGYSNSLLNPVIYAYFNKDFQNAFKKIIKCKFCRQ
Procedure, shortened: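 Radioligand displacement at human recombinant 5-HT1A receptor expressed in mammalian cells, labelled with [3H]8-OH-DPAT. Affinity reported as pKi, mean of at least two determinations, each within 0.2 log unit of the mean.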

[5] = biological target: 5-hydroxytryptamine receptor 4 (Cavia porcellus, UniProt O70528); test: Compound was evaluated for its ability to displace [3H]GR-113808 binding from 5-hydroxytryptamine 4 receptor in guinea pig striatum.
Procedure, shortened: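 Competition binding in guinea-pig striatum using [3H]GR-113808 at 5-HT4 sites. pKi is the mean of at least two determinations, each within 0.2 log unit of the mean.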

Sequence of 5-hydroxytryptamine receptor 7 (P34969 whole entry): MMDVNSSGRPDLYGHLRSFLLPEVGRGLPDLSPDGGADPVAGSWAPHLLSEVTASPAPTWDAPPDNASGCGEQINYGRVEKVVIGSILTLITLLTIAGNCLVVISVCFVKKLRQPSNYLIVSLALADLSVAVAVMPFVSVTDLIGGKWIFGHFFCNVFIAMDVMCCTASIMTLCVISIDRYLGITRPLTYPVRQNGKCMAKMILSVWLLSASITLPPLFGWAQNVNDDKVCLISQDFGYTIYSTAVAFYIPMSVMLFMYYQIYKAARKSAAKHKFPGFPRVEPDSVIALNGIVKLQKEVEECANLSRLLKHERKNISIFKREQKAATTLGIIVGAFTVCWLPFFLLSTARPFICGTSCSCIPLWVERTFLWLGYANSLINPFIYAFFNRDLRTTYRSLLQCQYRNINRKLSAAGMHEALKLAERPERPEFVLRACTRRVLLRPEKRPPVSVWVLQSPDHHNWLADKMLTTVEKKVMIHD
Sequence of 5-hydroxytryptamine receptor 4 (O70528 whole entry): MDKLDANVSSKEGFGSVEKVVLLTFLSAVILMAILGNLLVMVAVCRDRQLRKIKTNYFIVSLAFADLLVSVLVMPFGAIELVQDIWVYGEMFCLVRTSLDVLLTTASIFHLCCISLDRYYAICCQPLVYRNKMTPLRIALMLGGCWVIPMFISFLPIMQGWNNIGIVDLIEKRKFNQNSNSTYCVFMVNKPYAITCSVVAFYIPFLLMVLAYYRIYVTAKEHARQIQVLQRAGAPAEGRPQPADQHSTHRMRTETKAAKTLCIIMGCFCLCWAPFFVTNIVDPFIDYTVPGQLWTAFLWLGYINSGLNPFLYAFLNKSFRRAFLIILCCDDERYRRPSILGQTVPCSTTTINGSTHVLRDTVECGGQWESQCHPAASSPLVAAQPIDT
Sequence of 5-hydroxytryptamine receptor 6 (P50406 whole entry): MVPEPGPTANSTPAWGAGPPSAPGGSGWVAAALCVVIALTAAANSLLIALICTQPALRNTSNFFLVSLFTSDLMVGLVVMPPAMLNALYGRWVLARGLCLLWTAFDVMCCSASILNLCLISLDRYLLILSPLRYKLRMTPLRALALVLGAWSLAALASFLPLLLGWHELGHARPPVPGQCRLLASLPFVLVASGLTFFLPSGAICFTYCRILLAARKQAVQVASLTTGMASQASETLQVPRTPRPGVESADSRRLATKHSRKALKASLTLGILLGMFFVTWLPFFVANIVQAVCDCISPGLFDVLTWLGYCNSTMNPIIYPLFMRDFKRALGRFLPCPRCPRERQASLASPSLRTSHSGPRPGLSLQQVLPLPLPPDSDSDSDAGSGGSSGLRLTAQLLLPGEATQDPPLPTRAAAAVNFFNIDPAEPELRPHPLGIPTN
Sequence of D(2) dopamine receptor (P61169 whole entry): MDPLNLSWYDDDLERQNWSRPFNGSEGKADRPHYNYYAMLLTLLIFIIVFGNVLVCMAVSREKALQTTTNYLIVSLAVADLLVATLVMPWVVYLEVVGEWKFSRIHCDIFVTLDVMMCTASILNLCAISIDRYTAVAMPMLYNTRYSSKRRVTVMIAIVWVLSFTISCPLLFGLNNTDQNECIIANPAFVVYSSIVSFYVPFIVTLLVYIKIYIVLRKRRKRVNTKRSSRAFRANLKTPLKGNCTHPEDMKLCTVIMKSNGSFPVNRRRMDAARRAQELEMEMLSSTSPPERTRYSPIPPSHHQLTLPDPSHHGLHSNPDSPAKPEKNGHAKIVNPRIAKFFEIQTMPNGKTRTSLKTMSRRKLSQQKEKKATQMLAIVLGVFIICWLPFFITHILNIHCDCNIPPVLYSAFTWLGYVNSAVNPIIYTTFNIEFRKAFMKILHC

Row | Ki [1] [nM] | Log Ki [2] | Compound | Ki (D(2) dopamine receptor) [nM] | Ki [3] [nM] | Ki [4] [nM] | Ki [5] [nM]
1 | 3.31 | -7.37 | O=C1Nc2cccc3c2C1(CCCCN1CCN(c2ccccc2)CC1)CCC3 (stereo not given) | – | – | – | –
2 | 5.13 | -6.95 | COc1ccccc1N1CCN(CCCCC23CCCc4cccc(c42)NC3=O)CC1 (stereo not given) | – | – | – | –
3 | 5.25 | -7.79 | O=C1Nc2cccc3c2C1(CCCN1CCN(c2ccccc2)CC1)CCC3 (stereo not given) | – | – | – | –
4 | 102 | -8.27 | O=C1Nc2cccc3c2C1(CCN1CCN(c2ccccc2)CC1)CCC3 (stereo not given) | – | – | – | –
5 | 3.8 | -6.98 | N#Cc1ccccc1N1CCN(CCCCC23CCCc4cccc(c42)NC3=O)CC1 (stereo not given) | – | – | – | –
6 | > 1000 | > -6 | O=C1Nc2cccc3c2C1(CCCCN1CCN(C2CCCCC2)CC1)CCC3 (stereo not given) | – | – | – | –
7 | 1.86 | -7.27 | O=C1Nc2cccc3c2C1(CCCCN1CCN(c2ccccn2)CC1)CCC3 (stereo not given) | – | – | – | –

Row | Compound | Ki [1] [nM] | Log Ki [2] | Ki (D(2) dopamine receptor) [nM] | Ki [3] [nM] | Ki [4] [nM] | Ki [5] [nM]
8 | O=C1Nc2cccc3c2C1(CCCCN1CC=C(c2ccccc2)CC1)CCC3 (stereo not given) | 2.14 | -7.01 | 105 | 525 | 170 | > 1000
